# Ends that are not written are not given here. * marks the point of attachment. Biotin = O=C1N[C@H]2[C@H](CS[C@H]2CCCCC(=O)*)N1; Ahx = NCCCCCC(=O)O
# T1: Gal4-PPARα (PPARα-LBD) (Homo sapiens, UniProt Q07869)
# T1 sequence (Q07869 239-466 limits assumed): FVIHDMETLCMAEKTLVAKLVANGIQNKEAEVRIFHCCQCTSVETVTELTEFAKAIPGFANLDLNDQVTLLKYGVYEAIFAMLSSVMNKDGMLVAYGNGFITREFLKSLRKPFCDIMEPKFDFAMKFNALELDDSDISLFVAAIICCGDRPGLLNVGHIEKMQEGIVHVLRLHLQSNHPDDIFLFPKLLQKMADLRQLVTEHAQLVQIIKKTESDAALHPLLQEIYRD
# T2: His-hPPARγ-LBD (PPARγ2 residues 231–505) (human, UniProt P37231-1 231-505)
# T2 sequence (looked up): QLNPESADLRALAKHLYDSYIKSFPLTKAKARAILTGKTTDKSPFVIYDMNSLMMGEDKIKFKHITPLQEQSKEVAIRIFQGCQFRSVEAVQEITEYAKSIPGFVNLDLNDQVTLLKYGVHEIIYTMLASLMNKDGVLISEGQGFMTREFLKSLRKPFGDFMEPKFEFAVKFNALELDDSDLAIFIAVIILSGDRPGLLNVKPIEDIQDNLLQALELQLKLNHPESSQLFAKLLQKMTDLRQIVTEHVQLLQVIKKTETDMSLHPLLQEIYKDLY
# Key:
# [1] = test system: human adipocytes from a type 2 diabetic donor (PT5022); assay: Glucose uptake assay, adipocytes from type 2 diabetic donor; format: cell-based; conditions: 100 nM insulin
# How it was run: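 Adipocytes from a type 2 diabetic donor were differentiated from preadipocytes and exposed on day 7 to test compound in DMEM with 0.2% BSA for 24 h. Uptake was read by luminescence (Glucose Uptake-Glo).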
# Gal4-PPARα (PPARα-LBD) = biological target: T1, Gal4-PPARα (PPARα-LBD); assay: Gal4-PPARα LBD::UAS-luciferase reporter cotransfection assay in HEK293T cells; format: cell-based; conditions: 1 μΜ compound
# How it was run: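 HEK293T cells were seeded at 3.3 × 10^6 per 10-cm plate. After 24 h they were PEI-transfected with 8 μg total DNA, Gal4-PPAR LBD plasmid and UAS-luciferase reporter at 1:1. After a further 24 h, cells were replated at 10,000 cells/well in 384-well plates, left 3 h, then given test compound or DMSO for 18 h. Luciferase was read with Britelite Plus.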
# [2] = biological target: T2, His-hPPARγ-LBD (PPARγ2 residues 231–505); assay: AlphaScreen or HTRF
PPARα activation compared to that observed with GW7647 treatment (Gal4-PPARα (PPARα-LBD)),binding result [2],Molecule,insulin-stimulated glucose uptake compared to DMSO [1]
–,–,"CN(CCOc1ccc(CC2SC(=O)NC2=O)cc1)c1ccccn1 (stereo not shown) [Rosi, rosiglitazone]",significantly enhanced
~ 45%,–,Cc1c(C)n(Cc2cccc(OC(C)(C)C(=O)O)c2)c2ccc(C(=O)N[C@@H](C)c3ccc(C(C)(C)C)cc3)cc12 [SR10171],significantly enhanced
–,binds,{Biotin-Ahx}-LTERHKILHRLLQEGSPSD [biotin-Ahx-SRC1-2 coactivator peptide],–

# Source: article PMC12830962 (Nature Communications, 2025)
